# Compound activity (PubChem BioAssay)
# SKKanGAS inh: S. pyogenes SKKanGAS growth inhibitors in kanamycin, primary screen, streptokinase expression inhibitor project, SKKanGAS strain, BacTiter-Glo luminescence. 6 h. inhibition, % at 7.5 µM. actives 1.3% (n = 300,000). AID 1662, 2009;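 active means mean replicate score, as percent of positive control median, at least 50; inconclusive means mean below 50 but one replicate at or above 50; inactive means mean and every replicate below 50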;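 further: strain carries kanamycin resistance gene driven by streptokinase promoter and grows in 40 µg/ml kanamycin; loss of luminescence reflects streptokinase promoter inhibition or plain growth inhibition; 0% = median of DMSO wells and 100% = positive control at its reference dose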
# T cruzi inh: inhibitors of intracellular T. cruzi growth, primary screen, luminescence, NIH3T3 host cells; T. cruzi beta-gal in NIH3T3, 90 h; inhibition, % (test concentration not listed); actives 1.4% (n = 300,000); AID 1885, 2009;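 active means mean inhibition across valid replicates above about 55%, limit read from the data; inconclusive means mean below that limit but half or more replicates reach it; inactive means mean below it, under half of replicates reach it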;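 further: signal also drops with host cell toxicity which is not excluded here; 0% = plate median of DMSO wells and 100% = zero luminescence signal; higher percent means less beta-gal luminescence so fewer parasites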
#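 assay system = mouse NIH/3T3 fibroblasts infected with β-gal-expressing T. cruzi Tulahuen C4 | input = 5,000 NIH/3T3 host cells per well | buffer or medium = DMEM plus 2% FBS | timing = 3 h host attachment, then at least 90 h co-culture | measured by = GalScreen luminescence, 60 min | evaluation = luminescence reflecting intracellular parasite burden, expressed as percent inhibition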
# CSC inhib: cancer stem cell viability inhibitors, primary screen, luminescence; actives 1.1% (n = 300,000); inhibition, % at 7.5 µM; cancer stem cell-like cells viability; AID 2717, 2010; in the data active means inhibition above about 75%; inconclusive means no clear call, values can overlap the other calls; tested in HMLE shEcad cells
# Calb FLC: C. albicans growth inhibition with fluconazole, primary screen, CaCi-2 strain, Alamar Blue fluorescence; C. albicans CaCi-2 (fluconazole-resistant clinical isolate) + fluconazole, 48 h; growth inhibition, % (test concentration not listed); actives 0.57% (n = 300,000);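 active means growth inhibition above about 58% in most replicates, limit read from the data, passing the limit was not always enough; inconclusive means exactly half the replicates above a set limit; inactive means most replicates below a set limit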;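 further: all wells also contain fluconazole at 8 µg/ml as a sub-toxic cotreatment; 0% = median of DMSO wells and 100% = median of geldanamycin control wells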
# Beta cell apopt: inhibitors of cytokine-induced beta cell apoptosis, primary screen, luminescence. actives 0.8% (n = 300,000). protection from apoptosis, % (no concentration beside the values). AID 435005, 2010. INS-1E cytokine-induced death, ATP luminescence, 48 h; percent of positive-control rescue, neutral wells zero;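 active means Every replicate reaches about 75%, or at least half do and their mean reaches it too, limit read from the data; inconclusive means At least half of replicates reach the limit but their mean does not; inactive means Under half of replicates reach the limit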;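 further: 0% = cytokine-treated negative control wells and 100% = positive control rescue; higher means more ATP so stronger rescue from cytokine killing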
# Mdm2 MdmX PPI: inhibitors of human Mdm2-MdmX association, primary screen, cell-based, luminescence, split luciferase, SaOS-2, uHTS; inhibition, % at 8 µM; SaOS-2 split-luciferase Mdm2/MdmX complementation; actives 3% (n = 330,000); Protein Mdm4 (Homo sapiens) + E3 ubiquitin-protein ligase Mdm2 (Homo sapiens), …;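 active means inhibition of at least 50% at 8 µM in the primary screen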
# Target sequence (O15151 whole entry, looked up): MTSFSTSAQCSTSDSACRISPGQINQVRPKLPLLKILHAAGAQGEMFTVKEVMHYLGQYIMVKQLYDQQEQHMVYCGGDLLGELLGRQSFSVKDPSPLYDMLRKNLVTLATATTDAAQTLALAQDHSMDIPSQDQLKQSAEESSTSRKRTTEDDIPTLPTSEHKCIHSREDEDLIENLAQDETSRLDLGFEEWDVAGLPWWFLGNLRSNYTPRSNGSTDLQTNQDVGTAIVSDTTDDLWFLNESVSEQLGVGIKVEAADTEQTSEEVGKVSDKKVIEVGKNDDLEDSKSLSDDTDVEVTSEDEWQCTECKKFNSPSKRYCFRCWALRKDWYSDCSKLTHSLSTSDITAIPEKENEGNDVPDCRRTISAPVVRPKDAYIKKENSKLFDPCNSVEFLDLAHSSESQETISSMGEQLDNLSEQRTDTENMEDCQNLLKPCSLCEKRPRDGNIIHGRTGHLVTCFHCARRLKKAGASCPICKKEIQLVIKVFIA
# Target sequence (Q00987 whole entry, looked up): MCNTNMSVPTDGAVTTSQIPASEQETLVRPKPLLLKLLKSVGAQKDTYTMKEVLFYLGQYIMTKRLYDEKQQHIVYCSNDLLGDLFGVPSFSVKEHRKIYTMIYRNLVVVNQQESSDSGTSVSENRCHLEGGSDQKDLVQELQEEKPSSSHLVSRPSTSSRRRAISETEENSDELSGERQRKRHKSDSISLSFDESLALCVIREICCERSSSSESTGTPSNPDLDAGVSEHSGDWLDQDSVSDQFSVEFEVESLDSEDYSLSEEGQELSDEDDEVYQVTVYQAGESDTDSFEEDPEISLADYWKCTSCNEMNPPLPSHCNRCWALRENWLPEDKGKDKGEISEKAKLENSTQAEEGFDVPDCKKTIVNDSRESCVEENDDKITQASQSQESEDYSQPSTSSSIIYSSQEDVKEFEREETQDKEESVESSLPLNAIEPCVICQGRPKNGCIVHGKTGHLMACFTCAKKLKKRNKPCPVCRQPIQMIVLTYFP
# Mdm2-MdmX conf: Mdm2-MdmX complex disruptors, retested hits, confirmation, luminescence, single concentration; Mdm2-MdmX binding, luminescent assay; inhibition, % at 8 µM; AID 489028, 2010; shares compounds with Mdm2 MdmX PPI; actives 55% (n = 10,000); in the data active means inhibition above about 40%
# FLuc counter: full-length luciferase signal inhibition, confirmation, counter-screen for Mdm2/MdmX interaction inhibitor project, cell-based, single concentration, SaOS-2; shares compounds with Mdm2 MdmX PPI; SaOS-2 full-length luciferase counterscreen, luminescence; inhibition, % at 8 µM; actives 77% (n = 6,200);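 active means mean inhibition at 8 µM reaching about 37%, which flags the compound as non-specific, limit read from the data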;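 further: p53-null SaOS-2 cells with luciferase driven by a doxycycline-inducible promoter; compound on cells about two nights before reading with doxycycline added after day one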
# * = called active by the depositor; ? = inconclusive; nt = no result given; + = active, no number. Rows were chosen to be rich in hits. Some 5.7% of all compounds tested hit in one or more screens of this group.
SMILES,SKKanGAS inh,T cruzi inh,CSC inhib,Calb FLC,Beta cell apopt,Mdm2 MdmX PPI,Mdm2-MdmX conf,FLuc counter
CC(C)(C)NC(=S)NCC1CC1,4,-15,-6,2,-12,21,nt,nt
CCOc1ccc(N=Nc2cc(C(C)C)ccc2O)cc1,-3,-3,13,1,10,-16,nt,nt
CCOc1ccc(C(=O)Nc2cc(-c3nc4ccccc4[nH]3)ccc2Cl)cc1[N+](=O)[O-],15,37,?,-6,10,93*,23,nt
CCC(C(=O)Nc1ccccc1Cl)n1nc(C)c2c(C)n(-c3ccccc3)nc2c1=O (stereo not given),-3,0,-5,-3,-1,34,nt,nt
O=[N+]([O-])c1ccccc1CCc1cnc(Cl)s1,-1,3,-14,-2,-7,24,nt,nt
COCc1ccc(CN2CCCC(CCC(=O)NCc3ccc(C)o3)C2)o1 (stereo not given),-3,36,-6,-1,-5,-15,nt,nt
Cc1cccc2sc(NNC(=O)c3ccc(S(=O)(=O)N4CCc5ccccc5C4)cc3)nc12,59*,60*,103*,-1,92*,83*,82*,76*
O=C(/C=C/c1cn(-c2ccccc2)nc1-c1cccnc1)N1CCCC1,-10,34,nt,49,nt,nt,nt,nt
COc1cc(/C=C/C(=O)OCC(=O)c2c[nH]c3ccccc23)ccc1OC(F)F,11,14,5,8,-2,35,nt,nt
[O-][n+]1cccc2c(Br)cc(Br)c(O)c21,76*,6,8,109*,7,51*,25,nt
CCc1ccccc1NC(=S)N=Nc1c(O)n(C)c2ccc(S(=O)(=O)N3CCOCC3)cc12,37,41,40,69,nt,52*,60*,53*
COc1ccc(-c2cc(=O)oc3c(C)c(O)ccc23)cc1,6,-24,19,-2,-8,65*,81*,53*
COc1ccccc1-c1cc(C(F)(F)F)nc(S(=O)(=O)CCCC(=O)O)n1,-1,-17,19,-4,-6,4,nt,nt
CCCCCn1c(N)c(-c2nc3ccccc3s2)c2c([N+](=O)[O-])nn(CC)c(=O)c21,54*,31,31,-2,-6,92*,-17,nt
O=C1CC(c2cc(Br)ccc2F)c2cc3c(cc2N1)CCC3 (stereo not given),-4,-10,82*,1,40,66*,56*,95*
O=C(O)c1ccc(/C=N/Nc2ccc(F)cc2F)cc1,12,-11,16,?,-6,-140,nt,nt
O=C(CN1CCN(Cc2ccccc2)CC1)Nc1ccc([N+](=O)[O-])cc1C(=O)Nc1ccccc1F,5,45,10,23,1,54*,30,nt
CCCN1C(=S)c2ccccc2C1c1ccccc1 (stereo not given),13,1,0,5,-4,9,nt,nt
O=C(O)c1cc2ccccc2c(N=Nc2cccnc2)c1O,-6,-13,23,41,-36,61*,32,nt
Cc1ccc(-c2nn(-c3cc(N4CCNCC4)ccc3[N+](=O)[O-])c(=O)c3ccccc23)cc1,-1,73*,20,12,6,100*,29,nt
CN(C)c1ccc(CNCCC(Cc2ccccc2)c2ccco2)cc1 (stereo not given),-16,61*,13,-28,30,52*,30,nt
COc1cccc(CN(C(=O)/C=C/c2ccco2)C2CCS(=O)(=O)C2)c1 (stereo not given),-3,-6,-5,-9,-3,14,nt,nt
CC(=O)C1=C(c2cccc([N+](=O)[O-])c2)N(C(C)=O)n2c(C)nnc2S1,5,36,21,-11,2,-19,nt,nt
Cc1ccc(NC2=NCC(=O)N2C2CCCC2)cc1,5,-8,-1,-15,3,-10,nt,nt
CN1CCN(c2cc3c(c4c2[nH]c2ccccc24)C(=O)CC(C)(C)C3)CC1,-3,45,6,101*,nt,57*,21,nt
SMILES,SKKanGAS inh,T cruzi inh,CSC inhib,Calb FLC,Beta cell apopt,Mdm2 MdmX PPI,Mdm2-MdmX conf,FLuc counter
CCOc1ccc(C(C(=O)NCC2CCCO2)N(C(=O)c2snc(C(N)=O)c2N)c2ccc3c(c2)OCCO3)cc1 (stereo not given),-2,0,-1,45,-7,20,nt,nt
Cc1cc(N2CCOCC2)n2ncc(-c3ccc(Cl)cc3)c2n1,-3,nt,21,13,-2,62*,74*,195*
COc1ccc(-c2cc(C)no2)cc1S(=O)(=O)N(C)c1ccc(C)cc1,11,1,61,34,16,63*,50*,60*
Cc1cccc(Oc2sc(C(=O)c3ccccc3)c(N)c2C#N)c1,36,-22,20,1,-6,58*,33,42*
CCOc1cc(/C=N/NC(=O)C2CCCC2)ccc1OC(C)C,1,0,4,-2,-6,-8,nt,nt
CCCCN1C=CC(=C2C(=O)c3ccccc3C2=O)C=C1,26,-6,68,11,38,84*,79*,53*
Cc1ccc(N(C)S(=O)(=O)c2cc(-c3cnc(C4CC4)o3)ccc2C)cc1,8,39,40,-4,2,40,nt,nt
CCOc1ccccc1NC(=O)CCC(=O)Nc1ccccc1OCC,-1,-5,-9,-2,1,-10,nt,nt
COc1cc(/C=C/C(=O)N2CCN(c3ccccn3)CC2)cc(OC)c1OC,2,-1,-6,-11,-3,15,nt,nt
O=C(c1cccc(Br)c1)N1CCN(c2ccccn2)CC1,-6,nt,-8,16,-2,-18,nt,nt
CCCCOC(=O)Cn1c(=O)n(CC(=O)OCCCC)c2ccccc21,6,9,-2,-2,-4,-8,nt,nt
COc1ccc2sc3c(=O)[nH]c4ccccc4c3c2c1,2,-15,-6,19,41,72*,74*,44*
COc1ccccc1NC(=O)Nc1nc(CC(=O)Nc2cccc(F)c2)cs1,33,16,-1,-4,6,1,nt,nt
CC(C)(C)n1nnnc1C(c1ccc(C(F)(F)F)cc1)N(Cc1ccc(F)cc1)Cc1ccco1 (stereo not given),-2,14,-9,4,107*,90*,27,nt
CCN(CC(=O)NCc1ccc(F)cc1)C(=O)/C=C/c1ccc(OC)c(S(=O)(=O)NC(C)C)c1,-1,-15,57,-6,9,56*,55*,61*
